Test [1] in a line: Displacement of [3H][…]-DTG from sigma 2 receptor in guinea pig brain cortex membranes after 150 mins by liquid scintillation counter method. The class given is cell membranes, Cavia porcellus. An outline of the steps: (§1)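 Radioligand displacement with [3H]-ditolylguanidine as the S2R label. Cold (+)-pentazocine is included to mask S1R sites. Results are reported as Ki.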
Test [2] is filed under the species Cavia porcellus. Briefly: Selectivity index, ratio of Ki for sigma 1 receptor in guinea pig brain cortex membranes to Ki for sigma 2 receptor in guinea pig brain cortex membranes. Type of test: cell membranes.
Test [3] deals with SH-SY5Y. In words: Neuroprotective activity against rotenone-induced cell death in human SH-SY5Y cells at 1 uM incubated for 24 hrs by MTT assay. Type of test: functional, cell-based. A digest of the protocol:
(§2)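 Rotenone 25 μM is the toxic insult to SH-SY5Y cells, with test compound at 1.0 or 5.0 μM. Protection is reported as % cell viability, mean ± SD of three independent experiments.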

For test [4], the system named is SH-SY5Y. Briefly: Neuroprotective activity against rotenone-induced cell death in human SH-SY5Y cells at 5 uM incubated for 24 hrs by MTT assay. Type of test: functional, cell-based. An outline of the steps:
as §2
In general terms: Formazan colour is commonly taken as a measure of viable cells.

In test [5] the test system is SH-SY5Y. Briefly: Neuroprotective activity against rotenone-induced cell death in human SH-SY5Y cells at 5 uM in presence of PB212 incubated for 24 hrs by MTT assay. The class given is functional, cell-based. An outline of the steps: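 SH-SY5Y cells receive rotenone 25 μM plus the S1R antagonist PB212 (5 μM) and compound at 1.0 or 5.0 μM. Output is % cell viability, mean ± SD of three independent experiments.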

Test [6] has as its system SH-SY5Y. Briefly: Neuroprotective activity against NMDA-induced cell death in human SH-SY5Y cells at 0.1 to 0.5 uM incubated for 24 hrs by MTT assay relative to control. The class given is functional.
For test [7], the system named is SH-SY5Y. Briefly: Neuroprotective activity against NMDA-induced cell death in human SH-SY5Y cells at 5 uM incubated for 24 hrs by MTT assay. The class given is functional, cell-based. A digest of the protocol: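 SH-SY5Y neuroblastoma cells are incubated 24 h with NMDA 250 μM and compound at 0.1, 0.5, 1.0 or 5.0 μM. Memantine serves as positive control. Read-out is % cell viability, mean ± SD of three independent experiments.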

Test [8] deals with T1, Glutamate NMDA receptor (Rattus norvegicus) (UniProt P35439+Q00959+Q00960+Q00961+Q62645+Q8VHN2+Q9R1M7). Briefly: Negative allosteric modulator of NMDA receptor assessed as NMDA-induced current in Sprague-Dawley rat Primary cortical neuron at 0.1 uM by whole cell patch clamp method relative to control. The class given is cell-based. As to conditions: Cortical neurone. An outline of the steps:
(§3)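 Whole-cell patch clamp on cortical neurons in primary culture. Currents are evoked by NMDA 100 μM plus glycine 1 μM, with the compound applied at increasing concentrations. The effect is expressed as % of the control current, mean ± SE of n cells.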
(In general: The patch-clamp technique gives a direct electrical read-out from membranes.)

In test [9] the target is T1, Glutamate NMDA receptor (Rattus norvegicus). In words: Negative allosteric modulator of NMDA receptor assessed as NMDA-induced current in Sprague-Dawley rat Primary cortical neuron at 1 uM by whole cell patch clamp method relative to control. Type of test: cell-based. As to conditions: Cortical neurone. A digest of the protocol: as §3
Test [10] shares this target. Briefly: Negative allosteric modulator of NMDA receptor assessed as NMDA-induced current in Sprague-Dawley rat Primary cortical neuron at 10 uM by whole cell patch clamp method relative to control. Type of test: cell-based. As to conditions: Cortical neurone. A digest of the protocol:
as §3

The target in test [11] is Sigma non-opioid intracellular receptor 1 (Homo sapiens, UniProt Q99720). Briefly: Displacement of [3H]-pentazocine from human Sigma 1 receptor by radioligand displacement assay. A digest of the protocol:
(§4)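 S1R labelled selectively with [3H]-(+)pentazocine in a radioligand displacement assay. Affinity is expressed as inhibition constant (Ki).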

Test [12] addresses Sigma intracellular receptor 2 (Homo sapiens, UniProt Q5BJF2). In words: Displacement of [3H]-ditolylguanidine from human Sigma 2 receptor by radioligand displacement assay. A digest of the protocol: as §1
In test [13] the target is Sigma non-opioid intracellular receptor 1 (Cavia porcellus, UniProt Q60492). Briefly: Displacement of [3H](+)-pentazocine from sigma 1 receptor in guinea pig brain cortex membranes after 150 mins by scintillation counting analysis. Type of test: cell membranes. A digest of the protocol:
as §4

The subject of test [14] is SH-SY5Y. Briefly: Neuroprotective activity against oligomycin-induced cell death in human SH-SY5Y cells at 5 uM incubated for 24 hrs by MTT assay relative to control. The class given is functional. An outline of the steps: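 SH-SY5Y cells were exposed to oligomycin (2.5 μM) as the toxic stimulus in the presence of test compound. Protection was scored as % cell viability.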

Test [15] deals with SH-SY5Y. In words: Neuroprotective activity against NMDA-induced cell death in human SH-SY5Y cells at 0.5 to 1 uM incubated for 24 hrs by MTT assay relative to control. Type of test: functional.
Test [16] relates to SH-SY5Y. Briefly: Neuroprotective activity against NMDA-induced cell death in human SH-SY5Y cells at 0.1 uM in presence of PB212 incubated for 24 hrs by MTT assay. The class given is functional, cell-based. A digest of the protocol:
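SH-SY5Y cells are exposed to NMDA 250 μM together with compound at 0.1 μM. This is done with and without the S1R antagonist PB212 (5 μM). Data are % cell viability, mean ± SD of three independent experiments.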

The source of these data is ChEMBL document CHEMBL4613319, “Novel Dithiolane-Based Ligands Combining Sigma and NMDA Receptor Interactions as Potential Neuroprotective Agents” (ACS Med Chem Lett, 2020).

The source made the active and inactive calls. The calls are words filed in the database; no cut-off is given here.

Chain of Sigma intracellular receptor 2 (Q5BJF2 whole entry): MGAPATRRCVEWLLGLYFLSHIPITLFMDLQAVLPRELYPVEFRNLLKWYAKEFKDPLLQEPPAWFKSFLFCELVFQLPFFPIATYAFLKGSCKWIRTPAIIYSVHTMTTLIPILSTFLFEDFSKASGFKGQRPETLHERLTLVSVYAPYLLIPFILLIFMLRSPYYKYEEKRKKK
Chain of Sigma non-opioid intracellular receptor 1 (Homo sapiens, UniProt Q99720) (Q99720 whole entry): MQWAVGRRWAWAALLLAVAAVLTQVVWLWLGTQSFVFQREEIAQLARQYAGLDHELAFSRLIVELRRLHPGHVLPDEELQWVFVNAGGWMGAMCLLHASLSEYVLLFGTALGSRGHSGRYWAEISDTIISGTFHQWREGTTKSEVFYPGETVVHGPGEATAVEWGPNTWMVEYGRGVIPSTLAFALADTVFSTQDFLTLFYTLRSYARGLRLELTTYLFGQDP
Chain of Sigma non-opioid intracellular receptor 1 (Cavia porcellus, UniProt Q60492) (Q60492 whole entry): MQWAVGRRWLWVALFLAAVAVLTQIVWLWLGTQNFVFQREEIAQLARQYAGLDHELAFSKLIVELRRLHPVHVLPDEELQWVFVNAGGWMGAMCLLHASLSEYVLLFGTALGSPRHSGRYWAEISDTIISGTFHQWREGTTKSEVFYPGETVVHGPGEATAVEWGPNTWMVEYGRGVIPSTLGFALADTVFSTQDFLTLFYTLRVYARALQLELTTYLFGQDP

As to `O=C(O)C(=O)O.c1ccc(CN2CCN(CC3COC4(CCCCC4)O3)CC2)cc1` (configuration not stated), the Ki in test [1] was found to be 0.035 µM. In addition, the Ratio Ki in test [2] amounted to 47. Further, the outcome in [3] and in test [4] was Active. For the same molecule, the result in test [5] and in test [7] was inactive. The molecule further came in with an Activity in test [6] of over 85%. The inhibition is 34% in [8], 18% in test [9] and 110% in test [10].
As for `c1ccc(CC2CCN(C[C@@H]3CS[C@]4(CCc5ccccc54)S3)CC2)cc1`, the Ki was determined as 0.071 µM in [11] and 0.03 µM in test [12].
With `O=C(O)C(=O)O.c1ccc(CC2CCN(CC3CSC4(CCCCC4)S3)CC2)cc1` (configuration not stated), the Ki in test [13] is 0.012 µM; in [1], 0.005 µM. Besides, the result in test [3] was Active. Besides, the result in test [5] and in [7] was inactive. The molecule also came in with an Activity in test [6] of over 85%.
Turning to `c1ccc(CC2CCN(C[C@@H]3CS[C@@]4(CCCCc5ccccc54)S3)CC2)cc1`, the Ki in test [11] was 0.068 µM; in test [12], 0.107 µM.
With `CC12CC3CC(C)(C1)CC(N)(C3)C2`, in test [7], the outcome was inactive.
In the case of `O=C(O)C(=O)O.c1ccc(CN2CCN(CC3CSC4(CCCCC4)O3)CC2)cc1` (configuration not stated), the values for the Ki in [13] and in test [1] were 0.0013 µM and 0.091 µM, respectively. Moreover, the Ratio Ki in test [2] worked out at 72. Besides, the outcome in test [3] and in test [4] was Active. The outcome in test [5] and in [7] was inactive. For the same molecule, the results for the Activity in test [14] and in test [15] were over 60% and 72 - 75%, respectively.
On to `c1ccc(CC2CCN(CC3CSC4(S3)c3ccccc3-c3ccccc34)CC2)cc1` (configuration not stated), for which the inhibitory constant (Ki) was 0.054 µM in test [11] and 0.071 µM in [12].
Turning to `CC1(C)SCC(CN2CCC(Cc3ccccc3)CC2)S1` (configuration not stated), the values for the Ki in test [11] and in [12] were 0.002 µM and 0.00059 µM, respectively.
The corresponding values for `CC1(C)SCC(CN2CCN(Cc3ccccc3)CC2)S1` (configuration not stated) are 0.0006 µM and 0.0033 µM.
`c1ccc(CC2CCN(CC3CSC4(CCCCCC4)S3)CC2)cc1` (configuration not stated): the Ki in [11] turned out to be 0.0017 µM; in test [12], 0.0081 µM.
Take `O=C(O)C(=O)O.O=C(O)C(=O)O.c1ccc(CN2CCN(CC3CSCS3)CC2)cc1` (configuration not stated): the Ki in [11] came out at 0.0021 µM; in test [12] it was 0.09 µM. Besides, the outcome in [3] was Active. Moreover, the outcome in test [5], in test [7] and in test [16] was inactive. Further, the Activity in test [6] is on record as over 85%.
For the molecule `O=C(O)C(=O)O.c1ccc(CC2CCN(CC3CSCS3)CC2)cc1` (configuration not stated), the Ki is 0.0005 µM in test [11] and 0.012 µM in test [12]. In test [15], the Activity is on record as 72 - 75%. For the same molecule, in [7], the result was inactive.
For the molecule `CC1(C)OCC(CN2CCN(Cc3ccccc3)CC2)O1` (configuration not stated), the Ki is 0.0054 µM in test [11] and 0.182 µM in test [12].
The corresponding values for `C[C@]1(c2ccccc2)SC[C@@H](CN2CCC(Cc3ccccc3)CC2)S1` are 0.076 µM and 0.063 µM.
In the case of `c1ccc(CC2CCN(C[C@@H]3CS[C@@]4(CCCc5ccccc54)S3)CC2)cc1`, the Ki in test [11] worked out at 0.052 µM; in test [12], 0.087 µM.
On the same counts, the results for `c1ccc(CC2CCN(CC3CSC4(CCCC4)S3)CC2)cc1` (configuration not stated) are 0.0042 µM and 0.003 µM.
For the molecule `CC1(C)OCC(CN2CCC(Cc3ccccc3)CC2)O1` (configuration not stated), the Ki came to 0.0006 µM in test [11] and 0.0062 µM in test [12].
On the same counts, the results for `c1ccc(CC2CCN(C[C@@H]3CS[C@]4(CCCc5ccccc54)S3)CC2)cc1` are 0.129 µM and 0.093 µM.
For the molecule `c1ccc(CC2CCN(C[C@H]3CS[C@]4(CCc5ccccc54)S3)CC2)cc1`, the Ki was 0.107 µM in test [11] and 0.065 µM in test [12].
Regarding `c1ccc(CC2CCN(C[C@H]3CS[C@@]4(CCCCc5ccccc54)S3)CC2)cc1`, the Ki was determined as 0.195 µM in test [11] and 0.158 µM in test [12].
`C[C@]1(c2ccccc2)SC[C@H](CN2CCC(Cc3ccccc3)CC2)S1`: the Ki came out at 0.068 µM in [11] and 0.085 µM in test [12].

Broadly, the Ki is a dissociation constant, usually derived from enzyme kinetics or from competition with a known ligand. Low readings indicate tighter binding, high ones weaker binding. By inhibition is commonly meant the relative decrease from the control value, in per cent.
